Where a SMILES comes first, the peptide text is derived from it. [ ]: non-standard residue; d: D form. Phe(3,4-Cl2) = N[C@@H](Cc1ccc(Cl)c(Cl)c1)C(=O)O; Cha = N[C@@H](CC1CCCCC1)C(=O)O
Tests used:
[1] = Binding affinity to Escherichia coli DNA sliding clamp protein expressed in Escherichia coli BL21(DE3) pLys by SPR assay
How it was run: (§1)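 Competition SPR at 25 °C in Hepes 10 mM pH 7.4, 0.15 M NaCl, 3 mM EDTA. Clamp (0.25 μM) was preincubated with challenger peptide (1.5 nM to 100 μM), then injected over a chip carrying immobilized P1 peptide (Pol IV C-terminal heptamer). IC50 was taken from inhibition of clamp/P1 binding.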

[2] = Binding affinity to Staphylococcus aureus DNA sliding clamp protein expressed in Escherichia coli BL21(DE3) pLys at 30 degC by ITC assay
How it was run: (§2)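 ITC at 30 °C. Peptide (200–600 μM) was injected stepwise (2 μL) into clamp solution (20–60 μM), with peptide/SC ratio 10, in Hepes 10 mM pH 7.4, NaCl 0.15 M, EDTA 3 mM. Peptide-into-buffer controls were subtracted, and N, KD, ΔH and ΔS were derived. Performed at least twice.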

[3] = Binding affinity to Staphylococcus aureus DNA sliding clamp protein expressed in Escherichia coli BL21(DE3) pLys by SPR assay; how it was run: as §1
[4] = Binding affinity to Bacillus subtilis DNA sliding clamp protein expressed in Escherichia coli BL21(DE3) pLys by SPR assay; how it was run: as §1
[5] = Binding affinity to Pseudomonas aeruginosa DNA sliding clamp protein expressed in Escherichia coli BL21(DE3) pLys at 30 degC by ITC assay; how it was run: as §2
[6] = Binding affinity to Bacillus subtilis DNA sliding clamp protein expressed in Escherichia coli BL21(DE3) pLys at 25 degC by ITC assay
How it was run: (§3)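 iTC200 calorimetry at 25 °C. Peptide (200–600 μM) was titrated in 2 μL injections into clamp (20–60 μM), with peptide/SC ratio 10, in 10 mM Hepes pH 7.4, 0.15 M NaCl, 3 mM EDTA. Data were corrected against peptide-into-buffer controls and fit for N, KD, ΔH and ΔS. At least two experiments.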

[7] = Binding affinity to Bacillus subtilis DNA sliding clamp protein expressed in Escherichia coli BL21(DE3) pLys at 30 degC by ITC assay; how it was run: as §2
[8] = Binding affinity to Escherichia coli DNA sliding clamp protein expressed in Escherichia coli BL21(DE3) pLys at 30 degC by ITC assay; how it was run: as §2
[9] = Binding affinity to Escherichia coli DNA sliding clamp protein expressed in Escherichia coli BL21(DE3) pLys at 25 degC by ITC assay; how it was run: as §3
[10] = Binding affinity to Mycobacterium tuberculosis DNA sliding clamp protein expressed in Escherichia coli BL21(DE3) pLys by SPR assay
How it was run: (§4)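 SPR competition at 25 °C in Hepes 10 mM pH 7.4, 0.15 M NaCl, 3 mM EDTA. Clamp (0.25 μM) preincubated with challenger peptide (1.5 nM to 100 μM), then injected over a chip loaded with P1 peptide. IC50 taken from inhibition of clamp/P1 binding; at least three independent experiments.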

[11] = Binding affinity to Pseudomonas aeruginosa DNA sliding clamp protein expressed in Escherichia coli BL21(DE3) pLys at 25 degC by ITC assay
How it was run: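 His-tagged P. aeruginosa (PAO1) dnaN clamp from pET-15b, IPTG 0.1 mM at 28 °C overnight; Ni-NTA then MonoQ purified, ultracentrifuged. Peptide (200–600 μM) titrated in 2 μL injections into clamp (20–60 μM), peptide/clamp ratio 10, in 10 mM Hepes pH 7.4, 0.15 M NaCl, 3 mM EDTA. Heat of peptide into buffer subtracted; KD, N, ΔH, ΔS fitted; at least two runs.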

[12] = Binding affinity to Pseudomonas aeruginosa DNA sliding clamp protein expressed in Escherichia coli BL21(DE3) pLys by SPR assay; how it was run: as §1
[13] = Binding affinity to Mycobacterium tuberculosis DNA sliding clamp protein expressed in Escherichia coli BL21(DE3) pLys at 25 degC by ITC assay
How it was run: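 ITC at 25 °C. Peptide (200−600 μM) titrated in 2 μL injections into clamp (20−60 μM) at a peptide/clamp ratio of 10, in 10 mM Hepes pH 7.4, 0.15 M NaCl, 3 mM EDTA. Corrected using peptide-into-buffer controls. N, KD, ΔH and ΔS fitted; at least two experiments.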

[14] = Binding affinity to Staphylococcus aureus DNA sliding clamp protein expressed in Escherichia coli BL21(DE3) pLys at 25 degC by SPR assay; how it was run: as §1
[15] = tested on: Pseudomonas aeruginosa; assay: Binding affinity to Pseudomonas aeruginosa DNA sliding clamp protein expressed in Escherichia coli BL21(DE3) pLys assessed as association constant at 25 degC by SPR assay
How it was run: (§5)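 Biacore SPR at 25 °C in 10 mM Hepes pH 7.4, 0.15 M NaCl, 3 mM EDTA. The E. coli Pol IV C-terminal heptamer (P1) was immobilized, and the clamp (Ni-NTA then MonoQ purified) was injected at 0.125–2 μM at 50 μL/min. After background subtraction, data were fit to a 1:1 Langmuir model to give KA.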

[16] = tested on: Escherichia coli; assay: Binding affinity to Escherichia coli DNA sliding clamp protein expressed in Escherichia coli BL21(DE3) pLys assessed as association constant at 25 degC by SPR assay; how it was run: as §5
[17] = Binding affinity to Mycobacterium tuberculosis DNA sliding clamp protein expressed in Escherichia coli BL21(DE3) pLys at 25 degC by SPR assay; how it was run: as §4
[18] = tested on: Staphylococcus aureus; assay: Binding affinity to Staphylococcus aureus DNA sliding clamp protein expressed in Escherichia coli BL21(DE3) pLys assessed as association constant at 25 degC by SPR assay; how it was run: as §5
[19] = Binding affinity to Pseudomonas aeruginosa DNA sliding clamp protein expressed in Escherichia coli BL21(DE3) pLys at 25 degC by SPR assay; how it was run: as §1
[20] = Binding affinity to Bacillus subtilis DNA sliding clamp protein expressed in Escherichia coli BL21(DE3) pLys at 25 degC by SPR assay; how it was run: as §1
[21] = tested on: Mycobacterium tuberculosis; assay: Binding affinity to Mycobacterium tuberculosis DNA sliding clamp protein expressed in Escherichia coli BL21(DE3) pLys assessed as association constant at 25 degC by SPR assay
How it was run: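 Direct SPR binding at 25 °C in 10 mM Hepes pH 7.4, 0.15 M NaCl, 3 mM EDTA. Ni-NTA/MonoQ-purified clamp (0.125−2 μM) injected at 50 μL/min over immobilized P1, the E. coli Pol IV C-terminal heptamer. Background subtracted; 1:1 Langmuir fit gives KA.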

[22] = Binding affinity to Escherichia coli DNA sliding clamp protein expressed in Escherichia coli BL21(DE3) pLys at 25 degC by SPR assay; how it was run: as §1
[23] = tested on: Bacillus subtilis; assay: Binding affinity to Bacillus subtilis DNA sliding clamp protein expressed in Escherichia coli BL21(DE3) pLys assessed as association constant at 25 degC by SPR assay; how it was run: as §5

## CC(=O)N[C@@H](CCC(N)=O)C(=O)N[C@@H](CC1CCCCC1)C(=O)N[C@@H](CC(=O)O)C(=O)N[C@@H](CC(C)C)C(=O)N[C@@H](Cc1ccccc1)C(=O)O (Ac-Q[Cha]DLF-OH)
[1]
  IC50: 170 nM
[2]
  Kd: 29000 nM
[3]; read-out: IC50
  IC50: 1540 nM
[4]; read-out: IC50
  IC50: 2100 nM
[5]
  Kd: 640 nM
[6]
  Kd: 12300 nM
[7]
  Kd: 8200 nM
[8]
  Kd: 1000 nM
[9]
  Kd: 230 nM

## CC(=O)N[C@@H](CCC(N)=O)C(=O)N[C@@H](CC1CCCCC1)C(=O)N[C@@H](CC(=O)O)C(=O)N[C@@H](CC(C)C)C(=O)N[C@@H](Cc1ccc(Cl)c(Cl)c1)C(=O)O (Ac-Q[Cha]DL[Phe(3,4-Cl2)]-OH)
[1]
  IC50: 80 nM
[3]
  IC50: Not Active
[4]
  IC50: Not Active
[10]
  IC50: 850 nM
[11]
  Kd: 99 nM
[12]
  IC50: 140 nM
[9]
  Kd: 50 nM
[13]
  Kd: 750 nM

## H-RQLVLGL-OH
[14]
  Kd: 250 nM
[15]
  KA: 1.7 ×10⁶ /M
[16]
  KA: 4.2 ×10⁶ /M
[17]
  Kd: 240 nM
[18]
  KA: 4.1 ×10⁶ /M
[19]
  Kd: 580 nM
[20]
  Kd: 290 nM
[21]
  KA: 4.6 ×10⁶ /M
[22]
  Kd: 230 nM
[23]
  KA: 3.5 ×10⁶ /M

From ChEMBL document CHEMBL3351841, “Differential modes of peptide binding onto replicative sliding clamps from various bacterial origins” (J Med Chem, 2014)
